According to ChEMBL document CHEMBL3813612, “Carolignans from the Aerial Parts of Euphorbia sikkimensis and Their Anti-HIV Activity” (J Nat Prod, 2016):

Experiments:
[1] = tested on: Human immunodeficiency virus 1; experiment: Antiviral activity against HIV1 NL4-3 infected in human MT4 cells assessed as reduction in viral replication measured on day 3 post infection by luciferase reporter gene assay; format: functional, organism-based
MT4 = experiment: Cytotoxicity against human MT4 cells assessed as reduction in cell viability after 3 days by CytoTox-Glo assay; format: cell-based; conditions: mt4, 72 h
How it was run: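 MT4 cells were cultured with various compound concentrations for 3 days. Viability was read by the CytoTox-Glo assay following the manufacturer's protocol. CC50 is the concentration giving a 50% reduction in cell viability.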

[2] = Selectivity index, ratio of CC50 for human MT4 cells to EC50 for HIV1 NL4-3 infected in human MT4 cells; format: toxicity, cell-based; conditions: read-out: Ratio CC50/EC50
[3] = Human immunodeficiency virus 1, NL4-3, MT4, 72 h

Row | Compound | EC50 [1, 3] | CC50 (MT4; 72 h) | selectivity ratio [2] | EC50 ([1]; mt4) | CC50 (MT4)
1 | COc1cc(/C=C/C(=O)OCCCc2ccc(O[C@@H](COC(=O)/C=C/c3ccc(O)c(OC)c3)[C@H](OC)c3ccc(O)c(OC)c3)c(OC)c2)ccc1O (stereo in doubt; 1a) | 6.3 µM | 21 µM | 3.3 |  | 
2 | COc1cc(/C=C/C(=O)OCCCc2ccc(O[C@H](COC(=O)/C=C/c3ccc(O)c(OC)c3)[C@@H](OC)c3ccc(O)c(OC)c3)c(OC)c2)ccc1O (stereo in doubt; 1b) | 5.3 µM | 17 µM | 3.2 |  | 
3 | COc1cc(/C=C/C(=O)OCCCc2ccc(O[C@H](COC(=O)/C=C/c3ccc(O)c(OC)c3)[C@@H](OC)c3ccc(O)c(OC)c3)c(OC)c2)ccc1O (stereo in doubt; 2a) |  |  |  | > 10 µM | 
4 | CCOC(=O)/C=C/c1ccc(O)c(OC)c1 [ETHYL FERULATE] | > 10 µM |  |  |  | > 10 µM
5 | COc1cc(/C=C/C(=O)O)ccc1O [FERULATE] | > 10 µM |  |  |  | > 10 µM
6 | Cc1cn([C@H]2C[C@H](N=[N+]=[N-])[C@@H](CO)O2)c(=O)[nH]c1=O [ZIDOVUDINE] |  |  |  |  | > 0.1 µM
